Laboratory results reported in PubChem BioAssay.
The source made the active and inactive calls.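 How the source made its calls, unless noted: active means inhibition of the reporter signal at or above 50%; inactive means inhibition below 50%.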

What was measured:
[1] = inhibitors of TNFa-induced NFkB p65 translocation, primary screen, imaging, HUVEC, MLSMR starter and 10KST1 sets (AID 438;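 active means inhibition above 20% together with a positive visual image hit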;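 further: compound added about 3h40 before a 20 min TNFalpha stimulation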;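 on inhibition: signal is the nuclear over cytoplasmic p65 intensity ratio per well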); conditions: HUVEC TNFa-induced p65 nuclear translocation; cell count: measured here: nuclei count (cytotoxicity indicator), at 2.08 µM; inhibition: at 2 µM, stronger effect = higher value, 0% TNFa-plus-vehicle, 100% no-TNFa wells
[2] = inhibitors of mutant huntingtin aggregation, primary screen, imaging, exon1htt(103Q)mCFP cells, high-content imaging (AID 483;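 active means visual image review flags a hit and inhibition of aggregation exceeds 20%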;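 further: compound exposure lasted 3 days before fixation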;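 on nuclei count: percent of the per-plate median nuclei count of sample wells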); conditions: exon1htt(103Q)mCFP cell line, aggregate imaging, at 2 µM; inhibition of aggregation: stronger effect = higher value; nuclei count: measured here: cell count, toxicity
[3] = inhibitors of E-selectin induction by TNFa, primary screen, imaging, HUVEC, immunofluorescence, MLSMR starter and 10KST1 sets (AID 487;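 active means visually confirmed hit in the image check and inhibition above 20%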;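 on inhibition: signal is fraction of cell area covered by stained E-selectin grains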;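 on nuclei count: 100% = median nuclei count of all wells on the same plate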); conditions: HUVEC TNFalpha-induced E-selectin immunofluorescence imaging, at 2 µM; inhibition: stronger effect = higher value; nuclei count: measured here: cell number, toxicity
[4] = target: Voltage-gated potassium channel subunit beta-2 (Rattus norvegicus) (UniProt P62483); assay: KvBeta enzyme negative modulators, primary screen, biochemical, NADPH fluorescence (AID 622;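 active means fluorescence slope higher than the sample average by over 3 SD, cut at about -0.22 in these data, passing the limit was not always enough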;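 further: slope of raw intensity against log time taken from 70 to 1610 s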); conditions: recombinant KvBeta, 4-cyanobenzaldehyde reduction, at 10 µM, stronger effect = higher value
Sequence of Voltage-gated potassium channel subunit beta-2 (Rattus norvegicus) (P62483 whole entry, looked up): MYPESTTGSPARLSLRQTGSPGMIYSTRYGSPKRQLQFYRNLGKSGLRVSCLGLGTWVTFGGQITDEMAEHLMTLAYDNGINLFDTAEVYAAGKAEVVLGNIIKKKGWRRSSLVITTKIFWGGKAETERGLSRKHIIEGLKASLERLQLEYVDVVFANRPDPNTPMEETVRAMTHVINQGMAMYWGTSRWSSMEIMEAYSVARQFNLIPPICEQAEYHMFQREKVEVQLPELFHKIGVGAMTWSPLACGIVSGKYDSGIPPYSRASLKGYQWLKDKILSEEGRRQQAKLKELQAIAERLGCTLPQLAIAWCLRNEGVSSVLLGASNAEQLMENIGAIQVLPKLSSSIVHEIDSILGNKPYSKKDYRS

[5] = target: Voltage-gated potassium channel subunit beta-2 (Rattus norvegicus) (UniProt P62483); assay: KvBeta positive modulators, primary screen, biochemical, NADPH fluorescence (AID 623;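 active means NADPH fluorescence slope more negative than the mean of all samples by about 3 SD, 99.7% confidence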;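 further: fluorescence intensity change per second fitted from 20 to 320 s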); conditions: Recombinant KvBeta, NADPH fluorescence decrease slope, 10 min; at 10 µM; stronger effect = lower value
[6] = target: Alpha-2C adrenergic receptor (Homo sapiens) (UniProt P18825); assay: modulators of alpha2C/GIRK thallium flux, primary screen, cell-based, HEK293 alpha2C/GIRK1/2 (AID 624;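 active means fluorescence slope after compound addition differing from the mean of all screened samples at 99.7% confidence, in either direction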;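 further: slope of fluorescence ratio to pre-addition baseline per second over 15 to 24 s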); conditions: thallium flux BTC fluorescence, at 10 µM, actives lie on both sides
Sequence of Alpha-2C adrenergic receptor (Homo sapiens) (P18825 whole entry, looked up): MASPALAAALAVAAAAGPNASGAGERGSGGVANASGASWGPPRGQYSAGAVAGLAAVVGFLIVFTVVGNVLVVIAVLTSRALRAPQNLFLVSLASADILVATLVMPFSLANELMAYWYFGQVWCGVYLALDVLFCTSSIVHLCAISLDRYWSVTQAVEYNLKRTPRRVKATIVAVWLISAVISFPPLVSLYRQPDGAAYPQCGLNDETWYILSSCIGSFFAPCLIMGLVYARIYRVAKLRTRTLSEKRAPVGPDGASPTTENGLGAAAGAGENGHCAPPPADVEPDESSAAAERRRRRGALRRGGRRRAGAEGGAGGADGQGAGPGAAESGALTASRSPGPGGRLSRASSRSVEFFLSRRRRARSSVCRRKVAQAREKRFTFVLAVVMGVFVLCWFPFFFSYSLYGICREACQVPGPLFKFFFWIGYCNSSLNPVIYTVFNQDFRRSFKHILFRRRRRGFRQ

[7] = inhibitors of larval lipid processing in zebrafish, primary screen, whole organism, PED6 fluorescence, gall bladder and intestine (AID 686;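 active means a full or partial loss of lipid-probe fluorescence in the fish gall bladder, intestine or both, judged by eye; inactive means no fluorescence loss, or compound toxic to the fish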;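 further: larvae 5 to 7 days old with five fish per well; signal comes from phospholipase A2 cleavage of quenched PED6 carried via bile; overnight exposure to compound and PED6 before scoring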); conditions: Zebrafish larvae PED6 lipid processing, fluorescence scoring; screened at 20 µM (by protocol)
How it was run: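 Doses: 20 µM single dose. Test system: live zebrafish larvae aged 5-7 days, whole organism. Quantity: five larvae per well. Measured by: By-eye fluorescence microscopy. Reagent: ingested quenched lipid PED6 at 100 nM. Read-out: visual per-well fluorescence inhibition score. Times: overnight exposure of larvae to compound plus PED6.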

[8] = inhibitors of Sendai virus-induced IRF3 signaling, primary screen, TLR/RLR signaling modifier project, cell-based, Sendai virus stimulus, luciferase, 10K MLSCN set (AID 602276;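 active means inhibition at or above 50% at 10 µM; inactive means inhibition below 50%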;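 further: firefly luciferase from ISG56 promoter only with Renilla not read in this screen; 0% = Sendai virus plus DMSO and 100% = medium plus DMSO without virus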); conditions: HEK293 RL24 IRF3 luciferase reporter, at 10 µM, stronger effect = higher value
[9] = inhibitors of poly I:C-induced TLR3 signaling, primary screen, cell-based, poly I:C stimulus, luciferase, 10K MLSCN set (AID 602277); conditions: HEK293-TLR3 RL24 IRF3 luciferase reporter, at 10 µM, stronger effect = higher value

CC(=O)Nc1ccc(Cc2ccncc2)cc1
115%: nuclei count [3]
93.3%: nuclei count [2]
528: cell count [1]
inactive: inhibition [1] -7.4% | inhibition of aggregation [2] 14.9% | inhibition [3] -40.3% | fluorescence slope [4] -0.39 | NADPH fluorescence slope [5] -4.8e-05 | slope [6] 0.00486 | outcome [7] | inhibition [8] 6.14% | inhibition [9] 4.37%

C1=C(CCNc2ncnc3c2cnn3-c2ccccc2)CCCC1
355: cell count [1]
91.5%: nuclei count [2]
inactive: inhibition [1] 2.8% | inhibition of aggregation [2] 17.1% | inhibition [3] -22.4% | fluorescence slope [4] -0.375 | NADPH fluorescence slope [5] -6.3e-05 | slope [6] 0.00514 | outcome [7] | inhibition [8] -36.5% | inhibition [9] -142%
124%: nuclei count [3]

Clc1ccc(Cl)c(-c2nn3c(Cn4cnc5ccccc54)nnc3s2)c1
inactive: inhibition [1] 15.8% | inhibition of aggregation [2] -6.5% | inhibition [3] -91.4% | fluorescence slope [4] -0.446 | NADPH fluorescence slope [5] -3.8e-05 | slope [6] 0.00462 | outcome [7] | inhibition [8] 13.6% | inhibition [9] 13.1%
102%: nuclei count [2]
566: cell count [1]
121%: nuclei count [3]

CSc1c(CC(=O)NCCO)n(C)c2ccccc12
575: cell count [1]
88%: nuclei count [2]
inactive: inhibition [1] -14% | inhibition of aggregation [2] 8.4% | inhibition [3] -3.5% | fluorescence slope [4] -0.338 | NADPH fluorescence slope [5] 1.3e-05 | slope [6] 0.005 | outcome [7] | inhibition [8] 1.14% | inhibition [9] 5.52%
105%: nuclei count [3]

Cc1cc(-c2ccccc2)nc(SCc2ccc(C(=O)O)o2)n1
105%: nuclei count [3]
inactive: inhibition [1] -1.3% | inhibition of aggregation [2] 0.6% | inhibition [3] -106% | fluorescence slope [4] -0.373 | NADPH fluorescence slope [5] -6.9e-05 | slope [6] 0.00508 | outcome [7] | inhibition [8] 7.19% | inhibition [9] 8.59%
398: cell count [1]
86.2%: nuclei count [2]

Cc1ccc(C)c(-n2nnnc2SCC(=O)NCCC2=CCCCC2)c1
inactive: inhibition [1] -6.6% | inhibition of aggregation [2] 28.8% | inhibition [3] -16.3% | fluorescence slope [4] -0.468 | NADPH fluorescence slope [5] -5.4e-05 | slope [6] 0.00361 | outcome [7] | inhibition [8] 17.6% | inhibition [9] 14.8%
99.5%: nuclei count [2]
106%: nuclei count [3]
409: cell count [1]

Cn1c(=O)c2c(nc(NCCCO)n2Cc2cccc(Br)c2)n(C)c1=O
92.8%: nuclei count [3]
108%: nuclei count [2]
inactive: inhibition [1] -1.8% | inhibition of aggregation [2] 1.7% | inhibition [3] 25.3% | fluorescence slope [4] -0.349 | NADPH fluorescence slope [5] -4.6e-05 | slope [6] 0.00493 | outcome [7] | inhibition [8] 14.9% | inhibition [9] 14.1%
705: cell count [1]

CC(C)C(CO)NC(=O)CC(=O)NC(CO)C(C)C (stereo unspecified)
inactive: inhibition [1] -5.6% | inhibition of aggregation [2] 4.9% | inhibition [3] 48.7% | fluorescence slope [4] -0.392 | NADPH fluorescence slope [5] -5.1e-05 | slope [6] 0.00488 | outcome [7] | inhibition [8] 9.94% | inhibition [9] 12.2%
82.3%: nuclei count [2]
627: cell count [1]
35.5%: nuclei count [3]

COc1ccccc1NC(=O)NC(N)=O
115%: nuclei count [3]
104%: nuclei count [2]
580: cell count [1]
inactive: inhibition [1] 0.5% | inhibition of aggregation [2] -22.8% | inhibition [3] -36.1% | fluorescence slope [4] -0.386 | NADPH fluorescence slope [5] 4.8e-06 | slope [6] 0.00503 | outcome [7] | inhibition [8] 2.43% | inhibition [9] 1.16%

O=C(c1ccco1)c1nnn(Cc2ccccc2)c1-c1ccccc1
inactive: inhibition [1] -4.3% | inhibition of aggregation [2] 4% | inhibition [3] -90% | fluorescence slope [4] -0.347 | NADPH fluorescence slope [5] 7.1e-06 | slope [6] 0.00349 | outcome [7] | inhibition [8] -4.9% | inhibition [9] 0.479%
116%: nuclei count [3]
346: cell count [1]
122%: nuclei count [2]

CCCn1c(=O)c(C(=O)NCc2ccccn2)c(O)c2ccccc21
108%: nuclei count [3]
inactive: inhibition [1] 4.2% | inhibition of aggregation [2] -20.9% | inhibition [3] -32.3% | fluorescence slope [4] -0.403 | NADPH fluorescence slope [5] -9e-05 | slope [6] 0.00521 | outcome [7] | inhibition [8] -22.2% | inhibition [9] -53.3%
345: cell count [1]
111%: nuclei count [2]

O=C(Nc1nnc(SCC(=O)N2CCCCC2)s1)C1CCCCC1
118%: nuclei count [3]
inactive: inhibition [1] -3.4% | inhibition of aggregation [2] 1.9% | inhibition [3] -34.7% | fluorescence slope [4] -0.346 | NADPH fluorescence slope [5] -3.5e-05 | slope [6] 0.00464 | outcome [7] | inhibition [8] 9.52% | inhibition [9] 13.5%
99.2%: nuclei count [2]
437: cell count [1]

CC(C)(C)NC(=O)C(Cc1ccccc1)NS(=O)(=O)c1cccc2nsnc12 (stereo unspecified)
inactive: inhibition [1] -19.8% | inhibition of aggregation [2] -37.6% | inhibition [3] -49.9% | fluorescence slope [4] -0.413 | NADPH fluorescence slope [5] 1.1e-05 | slope [6] 0.00438 | outcome [7] | inhibition [8] 3.22% | inhibition [9] 8.45%
721: cell count [1]
113%: nuclei count [2]
112%: nuclei count [3]
